According to ChEMBL document CHEMBL4382210, “Identification of novel benzothiopyranone compounds against Mycobacterium tuberculosis through scaffold morphing from benzothiazinones” (Eur J Med Chem, 2018):
In brackets after ≈: the same amount, converted by molar mass.

Assays:
Vero = test: Cytotoxicity against African green monkey Vero cells assessed as reduction in cell viability after 48 hrs by MTT assay; type: cell-based; conditions: Chlorocebus sabaeus
Procedure, shortened: (§1)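 Vero or HepG2 cells in RPMI1640 with 10% FBS at 37 °C, 5% CO2, seeded at 4×10^5 cells/mL. Threefold dilutions at 64–0.26 µg/mL final for 48 h. Cells then washed with HBSS, MTT added for 4 h, absorbance read at 492 nm. IC50 taken relative to untreated control.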

[1] = tested on: Mycobacterium tuberculosis; test: Antimicrobial activity against Mycobacterium tuberculosis H37Rv after 7 days by MABA; type: functional; conditions: 168 h
Procedure, shortened: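 Strain H37Rv or clinical isolates grown to late log phase in 7H9-ADC-TG, washed, resuspended in PBS, filtered (8 µm) and frozen. On day 7 Tween 80 and alamar blue added, read 16–24 h later (ex 530/em 590). MIC = lowest concentration giving ≥90% fluorescence reduction versus bacterium-only controls.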

[2] = Metabolic stability in CD-1 mouse liver microsomes assessed as parent compound remaining at 1 uM measured after 30 mins in presence of NADPH by LC-MS/MS analysis; type: ADME, Microsome; conditions: read-out: Stability
Procedure, shortened: (§2)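 Male CD-1 mouse or pooled human liver microsomes (1 mg/mL protein), compound at 1 µM, 37 °C. Reaction started with 1 mM NADPH and quenched with cold ACN/MeOH containing internal standard. Parent remaining measured by LC-MS/MS; the 30-min value is normalised to time zero.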

[3] = Metabolic stability in human liver microsomes assessed as parent compound remaining at 1 uM measured after 30 mins in presence of NADPH by LC-MS/MS analysis; type: ADME, Microsome; conditions: read-out: Stability; procedure, shortened: as §2
HepG2 = test: Cytotoxicity against human HepG2 cells assessed as reduction in cell viability after 48 hrs by MTT assay; type: cell-based; conditions: HepG2, 48 h; procedure, shortened: as §1
[4] = Selectivity index, ratio of IC50 for human HepG2 cells to MIC=>90 for Mycobacterium tuberculosis H37Rv; type: toxicity; conditions: read-out: Selectivity Index
[5] = Inhibition of Mycobacterium tuberculosis DprE1 expressed in Escherichia coli BL21(DE3) by fluorescence based assay
Procedure, shortened: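 Buffer: 50 mM Hepes pH 7.5, 100 mM NaCl, 1.5% DMSO, 100 µM Tween-20, 2 µM FAD, 50 µM resazurin. DprE1 (1 µM) with 1 mM FPR at 30 °C across inhibitor concentrations. Resorufin formation followed by fluorescence (ex 530/em 595 nm).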

Compound: CC1CN(c2cc(=O)c3cc(C(F)(F)F)cc([N+](=O)[O-])c3s2)CCN1Cc1ccccc1 (stereo unspecified)
- IC50 (Vero): > 64 µg/mL
- MIC90 [1]: < 0.016 µg/mL
- remaining at 0.5 h, 1 µM [2]: 54.5%
- remaining at 0.5 h, 1 µM [3]: 76.7%

Compound: O=c1cc(NCc2ccc(F)cc2)sc2c([N+](=O)[O-])cc(C(F)(F)F)cc12
- IC50 (Vero): > 64 µg/mL
- MIC90 [1]: 0.206 µg/mL (≈ 0.517 µM)

Compound: O=c1nc(NCc2ccc(F)cc2)oc2c([N+](=O)[O-])cc(C(F)(F)F)cc12
- IC50 (Vero): > 64 µg/mL
- MIC90 [1]: 7.22 µg/mL (≈ 18.8 µM)

Compound: O=c1cc(N2CCN(Cc3ccccc3)CC2)sc2c([N+](=O)[O-])cc(C(F)(F)F)cc12
- IC50 (Vero): > 64 µg/mL
- IC50 (HepG2): > 64 µg/mL
- MIC90 [1]: 0.03 µg/mL (≈ 0.0667 µM)
- remaining at 0.5 h, 1 µM [2]: 60.5%
- remaining at 0.5 h, 1 µM [3]: 87.6%
- selectivity ratio [4]: > 2130
- IC50 [5]: 1.33 µM

Compound: O=c1nc(NCc2ccccc2)oc2c([N+](=O)[O-])cc(C(F)(F)F)cc12
- IC50 (Vero): 25.4 µg/mL (≈ 69.4 µM)
- MIC90 [1]: 30.5 µg/mL (≈ 83.6 µM)

Compound: O=c1cc(N2CCN(c3nccs3)CC2)sc2c([N+](=O)[O-])cc(C(F)(F)F)cc12
- IC50 (Vero): > 64 µg/mL
- MIC90 [1]: 0.054 µg/mL (≈ 0.122 µM)

Compound: C[C@H]1COC2(CCN(c3nc(=O)c4cc(C(F)(F)F)cc([N+](=O)[O-])c4s3)CC2)O1 [BTZ-043]
- IC50 (Vero): > 64 µg/mL
- MIC90 [1]: < 0.016 µg/mL
- IC50 [5]: 1.03 µM

Compound: CO[C@H]1/C=C/O[C@@]2(C)Oc3c(C)c(O)c4c(O)c(c(/C=N/N5CCN(C)CC5)c(O)c4c3C2=O)NC(=O)/C(C)=C\C=C\[C@H](C)[C@H](O)[C@@H](C)[C@@H](O)[C@@H](C)[C@H](OC(C)=O)[C@@H]1C [RIFAMPIN]
- MIC90 [1]: 0.096 µg/mL (≈ 0.117 µM)

Compound: COc1ccc(CNc2cc(=O)c3cc(C(F)(F)F)cc([N+](=O)[O-])c3s2)cc1OC
- IC50 (Vero): > 64 µg/mL
- MIC90 [1]: 0.902 µg/mL (≈ 2.05 µM)

Compound: CC1CN(c2cc(=O)c3cc(C(F)(F)F)cc([N+](=O)[O-])c3s2)CCN1CC1CCCCC1 (stereo unspecified)
- IC50 (Vero): > 64 µg/mL
- MIC90 [1]: < 0.016 µg/mL
- remaining at 0.5 h, 1 µM [2]: 59.9%
- remaining at 0.5 h, 1 µM [3]: 62.7%

Compound: O=c1cc(N2CCN(CC3CCCCC3)CC2)oc2c([N+](=O)[O-])cc(C(F)(F)F)cc12
- IC50 (Vero): 10.6 µg/mL (≈ 24.1 µM)
- MIC90 [1]: 0.116 µg/mL (≈ 0.264 µM)

Compound: O=c1cc(NCc2ccc3c(c2)OCCO3)sc2c([N+](=O)[O-])cc(C(F)(F)F)cc12
- IC50 (Vero): > 64 µg/mL
- MIC90 [1]: 0.03 µg/mL (≈ 0.0684 µM)

Compound: CC1CN(c2nc(=O)c3cc(C(F)(F)F)cc([N+](=O)[O-])c3o2)CCN1CC1CCCCC1 (stereo unspecified)
- IC50 (Vero): 10.9 µg/mL (≈ 23.9 µM)
- MIC90 [1]: < 0.016 µg/mL

Compound: O=C1CN(c2cc(=O)c3cc(C(F)(F)F)cc([N+](=O)[O-])c3o2)CCN1CC1CCCCC1
- IC50 (Vero): 9.73 µg/mL (≈ 21.5 µM)
- MIC90 [1]: 0.091 µg/mL (≈ 0.201 µM)

Compound: O=c1nc(Nc2ccccc2)oc2c([N+](=O)[O-])cc(C(F)(F)F)cc12
- IC50 (Vero): 37.9 µg/mL (≈ 108 µM)
- MIC90 [1]: 30.6 µg/mL (≈ 87.3 µM)

Compound: O=c1cc(Nc2ccccc2)sc2c([N+](=O)[O-])cc(C(F)(F)F)cc12
- IC50 (Vero): > 64 µg/mL
- MIC90 [1]: > 32 µg/mL

Compound: O=c1nc(NCc2cccc(F)c2)oc2c([N+](=O)[O-])cc(C(F)(F)F)cc12
- IC50 (Vero): > 64 µg/mL
- MIC90 [1]: > 32 µg/mL

Compound: O=c1cc(NCc2cccc(F)c2)sc2c([N+](=O)[O-])cc(C(F)(F)F)cc12
- IC50 (Vero): > 64 µg/mL
- MIC90 [1]: 0.118 µg/mL (≈ 0.296 µM)

Compound: CC1COC2(CCN(c3cc(=O)c4cc(C(F)(F)F)cc([N+](=O)[O-])c4s3)CC2)O1 (stereo unspecified)
- IC50 (Vero): > 64 µg/mL
- MIC90 [1]: 0.03 µg/mL (≈ 0.0697 µM)
- remaining at 0.5 h, 1 µM [2]: 47.4%
- remaining at 0.5 h, 1 µM [3]: 82.8%
- IC50 [5]: 0.63 µM

Compound: CN(Cc1ccc2c(c1)OCCO2)c1cc(=O)c2cc(C(F)(F)F)cc([N+](=O)[O-])c2o1
- IC50 (Vero): 29.4 µg/mL (≈ 67.4 µM)
- MIC90 [1]: < 0.016 µg/mL

Compound: CC1CN(c2nc(=O)c3cc(C(F)(F)F)cc([N+](=O)[O-])c3o2)CCN1Cc1ccccc1 (stereo unspecified)
- IC50 (Vero): 15.6 µg/mL (≈ 34.8 µM)
- MIC90 [1]: < 0.016 µg/mL

Compound: CN(Cc1ccccc1)c1nc(=O)c2cc(C(F)(F)F)cc([N+](=O)[O-])c2o1
- IC50 (Vero): 3.84 µg/mL (≈ 10.1 µM)
- MIC90 [1]: 0.031 µg/mL (≈ 0.0817 µM)
